ChEMBL document CHEMBL1629444, “DNA-dependent protein kinase (DNA-PK) inhibitors. Synthesis and biological activity of quinolin-4-one and pyridopyrimidin-4-one surrogates for the chromen-4-one chemotype” (J Med Chem, 2010)

Experiments:
[1] = Inhibition of DNA-PK isolated from human HeLa cell extract assessed as reduction in p53 Ser15 phosphorylation by chemiluminescence assay; assay type: cell-free
HeLa [2] = test: Potentiation of ionizing radiation-induced cytotoxicity in human HeLa cells assessed as dose modification ratio at 0.1 uM pretreated 1 hr before 2 Gy ionizing radiation by Giemsa staining relative untreated control; assay type: functional
Procedure, shortened: (§1)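 HeLa cells seeded in six-well dishes and left overnight at 37 °C/5% CO2. Compound or vehicle given 1 h before a single 2 Gy X-ray dose, then incubated overnight. Medium replaced without compound and cells grown 6-8 days. Colonies Giemsa-stained and counted automatically. DMR is % survival at 2 Gy without compound divided by % survival at 2 Gy with compound.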

HeLa [3] = test: Potentiation of ionizing radiation-induced cytotoxicity in human HeLa cells assessed as dose modification ratio at 0.5 uM pretreated 1 hr before 2 Gy ionizing radiation by Giemsa staining relative untreated control; assay type: functional; procedure, shortened: as §1

O=c1cc(N2CCOCC2)oc2c1ccc1ccccc12
IC50 [1]: 230 nM

CCN1CCN(CC(=O)Nc2ccc(-c3cccc4c(=O)cc(N5CCOCC5)oc34)c3sc4ccccc4c23)CC1
IC50 [1]: 6 nM | Ratio (HeLa [2]): 3.2

O=C(CN1CCNCC1)Nc1ccc(-c2cccn3c(=O)cc(N4CCOCC4)nc23)c2sc3ccccc3c12
IC50 [1]: 25 nM | Ratio (HeLa [2]): 1.5 | Ratio (HeLa [3]): 6.2

O=C(CN1CCOCC1)Nc1ccc(-c2cccn3c(=O)cc(N4CCOCC4)nc23)c2sc3ccccc3c12
IC50 [1]: 8 nM | Ratio (HeLa [2]): 3.5 | Ratio (HeLa [3]): 9.9

COCCN1CCN(CC(=O)Nc2ccc(-c3cccn4c(=O)cc(N5CCOCC5)nc34)c3sc4ccccc4c23)CC1
IC50 [1]: 22 nM | Ratio (HeLa [2]): 4 | Ratio (HeLa [3]): 14.4

CCN1CCN(CC(=O)Nc2ccc(-c3cccn4c(=O)cc(N5CCOCC5)nc34)c3sc4ccccc4c23)CC1
IC50 [1]: 18 nM | Ratio (HeLa [2]): 1.4 | Ratio (HeLa [3]): 7.7

O=C(CN1CCN(c2ccccn2)CC1)Nc1ccc(-c2cccn3c(=O)cc(N4CCOCC4)nc23)c2sc3ccccc3c12
IC50 [1]: 175 nM | Ratio (HeLa [3]): 3.9

CN1CCN(CC(=O)Nc2ccc(-c3cccn4c(=O)cc(N5CCOCC5)nc34)c3sc4ccccc4c23)CC1
IC50 [1]: 24 nM | Ratio (HeLa [2]): 2.4 | Ratio (HeLa [3]): 9.2

O=C(CN1CCN(CCO)CC1)Nc1ccc(-c2cccn3c(=O)cc(N4CCOCC4)nc23)c2sc3ccccc3c12
IC50 [1]: 19 nM | Ratio (HeLa [2]): 1.4 | Ratio (HeLa [3]): 13.6

O=C(CN(CCO)CCO)Nc1ccc(-c2cccn3c(=O)cc(N4CCOCC4)nc23)c2sc3ccccc3c12
IC50 [1]: 29 nM | Ratio (HeLa [2]): 1.1 | Ratio (HeLa [3]): 3.8

C[C@@H]1CN(CC(=O)Nc2ccc(-c3cccn4c(=O)cc(N5CCOCC5)nc34)c3sc4ccccc4c23)C[C@H](C)O1
IC50 [1]: 7 nM | Ratio (HeLa [3]): 15.1

O=C(CN1CCN(CCOCCO)CC1)Nc1ccc(-c2cccn3c(=O)cc(N4CCOCC4)nc23)c2sc3ccccc3c12
IC50 [1]: 51 nM | Ratio (HeLa [2]): 1 | Ratio (HeLa [3]): 8.3

CC(C)NC(=O)CN1CCN(CC(=O)Nc2ccc(-c3cccn4c(=O)cc(N5CCOCC5)nc34)c3sc4ccccc4c23)CC1
IC50 [1]: 25 nM | Ratio (HeLa [3]): 7.3

O=C(CCN1CCOCC1)Nc1ccc(-c2cccn3c(=O)cc(N4CCOCC4)nc23)c2sc3ccccc3c12
IC50 [1]: 86 nM | Ratio (HeLa [2]): 6.2 | Ratio (HeLa [3]): 6.2

O=C(CCN1CCCCC1)Nc1ccc(-c2cccn3c(=O)cc(N4CCOCC4)nc23)c2sc3ccccc3c12
IC50 [1]: 28 nM | Ratio (HeLa [2]): 14.3 | Ratio (HeLa [3]): 14.3

COc1ccc(CNCCC(=O)Nc2ccc(-c3cccn4c(=O)cc(N5CCOCC5)nc34)c3sc4ccccc4c23)cc1
IC50 [1]: 12 nM | Ratio (HeLa [2]): 6.7 | Ratio (HeLa [3]): 6.7

O=C(CCNCC1CCCO1)Nc1ccc(-c2cccn3c(=O)cc(N4CCOCC4)nc23)c2sc3ccccc3c12 (stereo not drawn)
IC50 [1]: 77 nM | Ratio (HeLa [2]): 4.3 | Ratio (HeLa [3]): 4.3

O=C(CCNCCCN1CCOCC1)Nc1ccc(-c2cccn3c(=O)cc(N4CCOCC4)nc23)c2sc3ccccc3c12
IC50 [1]: 29 nM | Ratio (HeLa [2]): 1.7 | Ratio (HeLa [3]): 1.7

CC(=O)N1CCN(CCC(=O)Nc2ccc(-c3cccn4c(=O)cc(N5CCOCC5)nc34)c3sc4ccccc4c23)CC1
IC50 [1]: 32 nM | Ratio (HeLa [2]): 2.1 | Ratio (HeLa [3]): 2.1

C[C@@H]1CN(CCC(=O)Nc2ccc(-c3cccn4c(=O)cc(N5CCOCC5)nc34)c3sc4ccccc4c23)C[C@H](C)O1
IC50 [1]: 27 nM | Ratio (HeLa [2]): 4.6 | Ratio (HeLa [3]): 4.6

NCC(=O)Nc1ccc(-c2cccc3c(=O)cc(N4CCOCC4)[nH]c23)c2sc3ccccc3c12
IC50 [1]: 198 nM | Ratio (HeLa [3]): 2.6

O=C(CN1CCOCC1)Nc1ccc(-c2cccc3c(=O)cc(N4CCOCC4)[nH]c23)c2sc3ccccc3c12
IC50 [1]: 60 nM | Ratio (HeLa [3]): 3.1

O=C(CN1CCNCC1)Nc1ccc(-c2cccc3c(=O)cc(N4CCOCC4)[nH]c23)c2sc3ccccc3c12
IC50 [1]: 133 nM | Ratio (HeLa [3]): 2.2

COCCN1CCN(CC(=O)Nc2ccc(-c3cccc4c(=O)cc(N5CCOCC5)[nH]c34)c3sc4ccccc4c23)CC1
IC50 [1]: 33 nM | Ratio (HeLa [2]): 1.2 | Ratio (HeLa [3]): 8.2

CCN1CCN(CC(=O)Nc2ccc(-c3cccc4c(=O)cc(N5CCOCC5)[nH]c34)c3sc4ccccc4c23)CC1
IC50 [1]: 61 nM | Ratio (HeLa [3]): 3.4

O=C(CN1CCN(c2ccccn2)CC1)Nc1ccc(-c2cccc3c(=O)cc(N4CCOCC4)[nH]c23)c2sc3ccccc3c12
IC50 [1]: 19 nM | Ratio (HeLa [3]): 5.8

CN1CCN(CC(=O)Nc2ccc(-c3cccc4c(=O)cc(N5CCOCC5)[nH]c34)c3sc4ccccc4c23)CC1
IC50 [1]: 43 nM | Ratio (HeLa [3]): 2.5

O=C(CN1CCN(CCO)CC1)Nc1ccc(-c2cccc3c(=O)cc(N4CCOCC4)[nH]c23)c2sc3ccccc3c12
IC50 [1]: 18 nM | Ratio (HeLa [3]): 2.1

O=C(CNCCCN1CCOCC1)Nc1ccc(-c2cccc3c(=O)cc(N4CCOCC4)[nH]c23)c2sc3ccccc3c12
IC50 [1]: 64 nM | Ratio (HeLa [3]): 4

O=C(CCN1CCOCC1)Nc1ccc(-c2cccc3c(=O)cc(N4CCOCC4)[nH]c23)c2sc3ccccc3c12
IC50 [1]: 179 nM | Ratio (HeLa [3]): 2.8

O=C(CCN1CCCCC1)Nc1ccc(-c2cccc3c(=O)cc(N4CCOCC4)[nH]c23)c2sc3ccccc3c12
IC50 [1]: 51 nM | Ratio (HeLa [3]): 2.9

O=C(CCNCC1CCCO1)Nc1ccc(-c2cccc3c(=O)cc(N4CCOCC4)[nH]c23)c2sc3ccccc3c12 (stereo not drawn)
IC50 [1]: 102 nM | Ratio (HeLa [3]): 2.1

CC(=O)N1CCN(CCC(=O)Nc2ccc(-c3cccc4c(=O)cc(N5CCOCC5)[nH]c34)c3sc4ccccc4c23)CC1
IC50 [1]: 21 nM | Ratio (HeLa [3]): 2.6

O=C(CCN1CCCCCC1)Nc1ccc(-c2cccc3c(=O)cc(N4CCOCC4)[nH]c23)c2sc3ccccc3c12
IC50 [1]: 141 nM | Ratio (HeLa [3]): 2.2

C[C@@H]1CN(CCC(=O)Nc2ccc(-c3cccc4c(=O)cc(N5CCOCC5)[nH]c34)c3sc4ccccc4c23)C[C@H](C)O1
IC50 [1]: 14 nM | Ratio (HeLa [3]): 2.2

O=C(CN1CCOCC1)Nc1ccc(-c2cccn3c(=O)cc(N4CCOCC4)nc23)c2oc3ccccc3c12
IC50 [1]: 59 nM | Ratio (HeLa [2]): 1.4 | Ratio (HeLa [3]): 2.3

CN1CCN(CC(=O)Nc2ccc(-c3cccn4c(=O)cc(N5CCOCC5)nc34)c3oc4ccccc4c23)CC1
IC50 [1]: 30 nM | Ratio (HeLa [2]): 1.1 | Ratio (HeLa [3]): 4.3

C[C@@H]1CN(CC(=O)Nc2ccc(-c3cccn4c(=O)cc(N5CCOCC5)nc34)c3oc4ccccc4c23)C[C@H](C)O1
IC50 [1]: 15 nM | Ratio (HeLa [2]): 1 | Ratio (HeLa [3]): 3

CCN1CCN(CC(=O)Nc2ccc(-c3cccn4c(=O)cc(N5CCOCC5)nc34)c3oc4ccccc4c23)CC1
IC50 [1]: 29 nM | Ratio (HeLa [2]): 1.1 | Ratio (HeLa [3]): 6.4

O=C(CN1CCN(CCO)CC1)Nc1ccc(-c2cccn3c(=O)cc(N4CCOCC4)nc23)c2oc3ccccc3c12
IC50 [1]: 17 nM | Ratio (HeLa [2]): 1.3 | Ratio (HeLa [3]): 5.8

CC(C)NC(=O)CN1CCN(CC(=O)Nc2ccc(-c3cccn4c(=O)cc(N5CCOCC5)nc34)c3oc4ccccc4c23)CC1
IC50 [1]: 36 nM | Ratio (HeLa [2]): 1.7 | Ratio (HeLa [3]): 13

O=C(CCN1CCOCC1)Nc1ccc(-c2cccn3c(=O)cc(N4CCOCC4)nc23)c2oc3ccccc3c12
IC50 [1]: 77 nM | Ratio (HeLa [2]): 1.3 | Ratio (HeLa [3]): 6.3

O=C(CCN1CCCCC1)Nc1ccc(-c2cccn3c(=O)cc(N4CCOCC4)nc23)c2oc3ccccc3c12
IC50 [1]: 21 nM | Ratio (HeLa [2]): 2.5 | Ratio (HeLa [3]): 1

C[C@@H]1CN(CCC(=O)Nc2ccc(-c3cccn4c(=O)cc(N5CCOCC5)nc34)c3oc4ccccc4c23)C[C@H](C)O1
IC50 [1]: 70 nM | Ratio (HeLa [2]): 0.9 | Ratio (HeLa [3]): 4.1

O=C(CCNCC1CCCO1)Nc1ccc(-c2cccn3c(=O)cc(N4CCOCC4)nc23)c2oc3ccccc3c12 (stereo not drawn)
IC50 [1]: 75 nM | Ratio (HeLa [2]): 1.3 | Ratio (HeLa [3]): 7.4

O=C(CN1CCOCC1)Nc1ccc(-c2cccc3c(=O)cc(N4CCOCC4)[nH]c23)c2oc3ccccc3c12
IC50 [1]: 112 nM | Ratio (HeLa [2]): 1.1 | Ratio (HeLa [3]): 1.6

COCCN1CCN(CC(=O)Nc2ccc(-c3cccc4c(=O)cc(N5CCOCC5)[nH]c34)c3oc4ccccc4c23)CC1
IC50 [1]: 68 nM | Ratio (HeLa [2]): 1.1 | Ratio (HeLa [3]): 1.4

CN1CCN(CC(=O)Nc2ccc(-c3cccc4c(=O)cc(N5CCOCC5)[nH]c34)c3oc4ccccc4c23)CC1
IC50 [1]: 116 nM | Ratio (HeLa [2]): 1.2 | Ratio (HeLa [3]): 1.6

C[C@@H]1CN(CC(=O)Nc2ccc(-c3cccc4c(=O)cc(N5CCOCC5)[nH]c34)c3oc4ccccc4c23)C[C@H](C)O1
IC50 [1]: 37 nM | Ratio (HeLa [2]): 1.1 | Ratio (HeLa [3]): 1.6

CCN1CCN(CC(=O)Nc2ccc(-c3cccc4c(=O)cc(N5CCOCC5)[nH]c34)c3oc4ccccc4c23)CC1
IC50 [1]: 77 nM | Ratio (HeLa [2]): 1.2 | Ratio (HeLa [3]): 3.6

O=C(CN1CCN(CCO)CC1)Nc1ccc(-c2cccc3c(=O)cc(N4CCOCC4)[nH]c23)c2oc3ccccc3c12
IC50 [1]: 39 nM | Ratio (HeLa [2]): 1.3 | Ratio (HeLa [3]): 1.5

CC(C)NC(=O)CN1CCN(CC(=O)Nc2ccc(-c3cccc4c(=O)cc(N5CCOCC5)[nH]c34)c3oc4ccccc4c23)CC1
IC50 [1]: 55 nM | Ratio (HeLa [2]): 1.4 | Ratio (HeLa [3]): 1.6

O=C(CCN1CCCCC1)Nc1ccc(-c2cccc3c(=O)cc(N4CCOCC4)[nH]c23)c2oc3ccccc3c12
IC50 [1]: 314 nM | Ratio (HeLa [2]): 1 | Ratio (HeLa [3]): 1.1

C[C@@H]1CN(CCC(=O)Nc2ccc(-c3cccc4c(=O)cc(N5CCOCC5)[nH]c34)c3oc4ccccc4c23)C[C@H](C)O1
IC50 [1]: 151 nM | Ratio (HeLa [2]): 0.8 | Ratio (HeLa [3]): 0.9

O=c1cc(N2CCOCC2)nc2c3ccccc3ccn12
IC50 [1]: 280 nM
